Test results: ChEMBL document CHEMBL4477177, “Antituberculosis Activity of a Naturally Occurring Flavonoid, Isorhamnetin” (J Nat Prod, 2016)
Values after ≈ are worked out from the molar mass of the structure shown.

Key:
[1] = tested on: Mycobacterium tuberculosis; test: Antitubercular activity against Mycobacterium tuberculosis H37Rv ATCC 27294 incubated for 7 days by resazurin assay; type: functional; conditions: H37Rv ATCC 27294, 168 h
[2] = Lipophilicity, logP of the compound; type: physicochemical; conditions: octanol/water
[3] = molecular target: Mitogen-activated protein kinase 3 (Homo sapiens) (UniProt P27361); test: Binding affinity to human ERK1 expressed in Escherichia coli BL21 by fluorescence quenching based spectrofluorometric analysis
Method in brief: (§1)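 C-terminally His6-tagged ERK1 or p38 MAPK expressed in E. coli and purified. Protein at 10 μM in 50 mM sodium phosphate, 100 mM NaCl, pH 8.0, titrated with ligand to 1:10 protein:ligand. Excitation 290 nm, emission 290–500 nm. Binding constant K derived from fluorescence quenching.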

[4] = molecular target: MAP kinase p38 (Homo sapiens) (UniProt O15264+Q15759+Q16539+P53778); test: Binding affinity to human C-terminally His-tagged p38 expressed in Escherichia coli BL21 by fluorescence quenching based spectrofluorometric analysis; method in brief: as §1
[5] = tested on: Mycobacterium tuberculosis; test: Antitubercular activity against Mycobacterium tuberculosis H37Rv P887 incubated for 1 to 9 days by inverted microscopic analysis; type: functional
Method in brief: (§2)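 Bacteria immobilised in 0.5% agarose within microfluidic channels of a 96-well chip. Compound (0–632 μM; rifampicin 0–19.4 μM) supplied in Middlebrook 7H9 with 10% OADC and allowed to diffuse in. Incubated at 37 °C; channel boundary imaged by inverted microscopy (40×) at 1, 3, 5, 7 and 9 days. MIC90 taken as lowest concentration giving 90% growth inhibition. Triplicate.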

[6] = tested on: Mycobacterium tuberculosis; test: Antitubercular activity against MDR Mycobacterium tuberculosis M22 incubated for 1 to 9 days by inverted microscopic analysis; type: functional; method in brief: as §2
[7] = tested on: Mycobacterium tuberculosis; test: Antitubercular activity against MDR Mycobacterium tuberculosis X23 incubated for 1 to 9 days by inverted microscopic analysis; type: functional
[8] = tested on: Mycobacterium tuberculosis; test: Antitubercular activity against XDR Mycobacterium tuberculosis X24 incubated for 1 to 9 days by inverted microscopic analysis; type: functional; method in brief: as §2
[9] = tested on: Mycobacterium tuberculosis; test: Antitubercular activity against XDR Mycobacterium tuberculosis X59 incubated for 1 to 9 days by inverted microscopic analysis; type: functional; method in brief: as §2

Mitogen-activated protein kinase 3 (Homo sapiens), sequence (P27361 whole entry): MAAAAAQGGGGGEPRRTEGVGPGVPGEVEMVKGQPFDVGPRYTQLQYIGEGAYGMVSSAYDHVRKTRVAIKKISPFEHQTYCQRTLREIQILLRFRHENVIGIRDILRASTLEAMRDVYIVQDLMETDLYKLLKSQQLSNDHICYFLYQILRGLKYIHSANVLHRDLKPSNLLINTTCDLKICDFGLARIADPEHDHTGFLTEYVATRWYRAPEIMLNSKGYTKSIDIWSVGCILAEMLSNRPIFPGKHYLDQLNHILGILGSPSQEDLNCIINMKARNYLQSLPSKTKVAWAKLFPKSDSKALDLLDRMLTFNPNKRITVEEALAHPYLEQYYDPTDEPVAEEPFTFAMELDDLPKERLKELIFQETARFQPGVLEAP

Structure (SMILES) | MIC [1] [µM] | logP [2] | K [3] | K [4] | MIC90 [5] [µM] | MIC90 [6] [µM] | MIC90 [7] [µM] | MIC90 [8] [µM] | MIC90 [9] [µM]
O=c1c(O)c(-c2ccc(O)c(O)c2)oc2cc(O)cc(O)c12 [QUERCETIN] | > 827 | 1.63 | 5.62 ×10⁵ /M | 9.87 ×10⁵ /M | – | – | – | – | –
COc1ccc(-c2oc3cc(O)cc(O)c3c(=O)c2O)cc1O [TAMARIXETIN] | – | 1.86 | 6.31 ×10⁴ /M | 4.64 ×10⁴ /M | 632 (≈ 200 µg/mL) | 632 (≈ 200 µg/mL) | 632 (≈ 200 µg/mL) | > 632 | > 632
